RORA inh: blocks the human nuclear receptor RORA; P35398; CHO-K1 Gal4-RORA LBD luciferase reporter, luminescence; inhibition, % at 10 µM; actives 0.43% (n = 65,000);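 active = inhibition above the mean of all tested compounds plus 3 SD, cut at about 52% in these data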;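 also: 0% = RORA-transfected cells with DMSO and 100% = mock-transfected cells lacking RORA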
Target sequence (P35398 whole entry, looked up, the tested form may be a part): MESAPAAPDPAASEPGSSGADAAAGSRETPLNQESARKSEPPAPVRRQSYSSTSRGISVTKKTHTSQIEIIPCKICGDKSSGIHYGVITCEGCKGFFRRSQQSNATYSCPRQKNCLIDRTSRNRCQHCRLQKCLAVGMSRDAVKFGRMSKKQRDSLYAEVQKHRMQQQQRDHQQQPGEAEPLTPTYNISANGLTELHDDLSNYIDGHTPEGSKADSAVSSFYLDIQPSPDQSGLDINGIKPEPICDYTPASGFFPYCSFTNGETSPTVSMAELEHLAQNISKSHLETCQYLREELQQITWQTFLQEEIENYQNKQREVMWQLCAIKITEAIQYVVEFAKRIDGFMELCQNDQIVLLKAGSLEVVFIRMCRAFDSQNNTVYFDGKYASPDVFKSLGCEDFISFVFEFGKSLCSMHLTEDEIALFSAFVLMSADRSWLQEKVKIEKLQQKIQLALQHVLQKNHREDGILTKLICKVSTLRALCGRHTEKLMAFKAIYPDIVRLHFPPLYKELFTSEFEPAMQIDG
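System: transiently transfected CHO-K1 cells, Gal4-DBD/human RORA-LBD fusion plus 5xGal4-luciferase reporter. Doses: one dose of 10 µM final. Timing: 20 h compound treatment, 37 °C. Measured by: luminescence. Evaluation: % inhibition of basal luciferase versus +RORA/-RORA DMSO controls. Benchmarks: mock-transfected cells as 100%, +RORA DMSO cells as 0%. Replicates: single test per compound.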
Active calls of the source: *. Only a selection was taken, and hits are over-represented in it overall.

SMILES	RORA inh
Cc1cccc(C)c1OCC(O)CNS(=O)(=O)c1ccccc1C(=O)N1CCOCC1 (stereo unspecified)	2.1
CCCCSc1nsc(NC(C)=O)n1	-55.6
COC(=O)C1C(=O)c2c([nH]c(C(=O)OC3CCCCCC3)c2C)CC1C (stereo unspecified)	-73.9
CC(C)(C)c1ccc(C(=O)N2CCC(C(=O)NCc3ccncc3)CC2)cc1	-59.6
Cc1ccc(-c2cc(C(=O)OCC(=O)Nc3cc(C)on3)c3ccccc3n2)c(C)c1	5.1
c1ccc(Oc2cccc(CN3CCOCC3)c2)cc1	-9.9
CCN(C(=O)c1cn(C)c(=O)c2cc(OC)c(OC)cc12)c1ccccc1C	-14.6
Cc1nn(-c2nc3ccccc3s2)c(N)c1Sc1ccc(F)cc1	-26.0
COC(=O)c1cc(COc2ccc3oc(C)c(C(=O)OC)c3c2)c(C)o1	5.6
Cc1occc1C(=O)Nc1ccc2ccccc2c1	-120.2
CN(C)c1ccc(NC(=S)c2ccccn2)cc1	84.0*
CCOC(=O)CS(=O)(=O)c1nc(-c2ccc(F)cc2)cc(C(F)(F)F)n1	60.9*
Cc1cc(/C=N/n2cnnc2)c(C)n1-c1ccc(OCc2ccc(F)cc2)cc1	70.3*
COc1cc(NC(=O)CSc2nc(C)cs2)cc(OC)c1	5.6
OCc1cn(-c2ccccc2)nc1-c1ccc2c(c1)OCCO2	-73.1
COc1ccc(Cl)cc1NC(=O)c1cnc2n(c1=O)CCS2	-8.4
CC(C)(C)NC(=O)C(c1ccco1)N(C(=O)c1ccc(CN2CCOCC2)o1)c1ccccc1 (stereo unspecified)	3.8
O=C(O)c1ccc(COc2ccc(CO)cc2Cl)cc1	-4.9
O=C(c1cnn(-c2nc3ccccc3s2)c1)c1ccccc1O	-51.9
CC(C)(C)NC(=O)CSc1n[nH]c(=O)n1-c1ccccc1	-4.4
O=C(NCC1CCCO1)c1ccc2nc(N3CCCCC3)sc2c1 (stereo unspecified)	-59.4
Cn1nnc(NC(=O)c2cccc(OCc3ccccc3)c2)n1	-54.2
CCCc1cc(=O)[nH]c(SCC(=O)Nc2cc3c(cc2C(C)=O)OCO3)n1	1.4
O=C(CSc1nc2sc3c(c2c(=O)[nH]1)CCCC3)NCCO	10.0
CCN(CC)c1ccc(NC(=O)c2ccccc2F)cc1	-70.2
SMILES	RORA inh
Cn1cccc1C(=O)OCc1csc(-c2ccccc2)n1	-59.1
Cc1cccc(N2CCN(C(=O)c3ccc(Cl)c(S(=O)(=O)NCc4ccco4)c3)CC2)c1C	-50.7
O=C(Nc1nc2c(s1)CCCC2)c1cc2n(n1)C(C(F)(F)F)CC(C1CC1)N2 (stereo unspecified)	-117.5
O=C(O)CCSc1nc2ccccc2s1	54.4*
O=C(CC1C(=O)NCCN1C(=O)Nc1ccccc1)Nc1cccc(C(F)(F)F)c1 (stereo unspecified)	-10.3
O=C(CSc1nnc(CNC(=O)c2c(F)cccc2Cl)o1)NCc1ccc2c(c1)OCO2	-2.7
CCOC(=O)c1[nH]c(C)c(C(=O)Nc2ccccc2F)c1C	-110.5
Cc1nc(NC(C)c2ccccc2)c2oc3ccccc3c2n1 (stereo unspecified)	58.1*
CS(=O)c1nc(-c2ccc(Br)cc2)cc(-c2ccccc2)c1C#N (stereo unspecified)	57.5*
CC(=O)NC(Cc1ccccc1)C(=O)NC1CCN(C(=O)NC2CCCCC2)CC1 (stereo unspecified)	2.6
N#Cc1nc(COc2cccc(Cl)c2)oc1NCc1ccco1	-65.7
COCCn1c(-c2ccccc2F)n[nH]c1=S	1.7
CC(Oc1ccc2c(-c3ccccc3)cc(=O)oc2c1)C(=O)O (stereo unspecified)	10.6
CCCCNc1cc(C)nc(NCc2ccccc2)n1	57.0*
Cc1cc2ccccc2c(=O)n1CC(=O)Nc1ccc2c(c1)OCO2	3.3
Cc1nc(Nc2ccc(F)cc2)[nH]c(=O)c1CCC(C)C	10.6
Cc1nnc(SCC(=O)N2CCc3ccccc32)s1	-21.2
N#Cc1c(NC(=O)CSc2ncn[nH]2)sc2c1CCCCC2	87.9*
COc1ccc(-n2nnc3c(SCC(=O)NCc4ccco4)ncnc32)cc1	2.6
O=C(NC1CCN(Cc2ccccc2)CC1)C1CCCN(S(=O)(=O)c2cccc3nonc23)C1 (stereo unspecified)	8.6
O=C1c2ccccc2C(=O)C1c1ccc2ccccc2n1	70.0*
Cc1ccc2oc(=O)c3cc(C(=O)NCc4ccco4)sc3c2c1	15.7
Cc1ccc(S(=O)(=O)Nc2cccc3ncccc23)s1	80.2*
O=C(CSc1nnnn1C1CC2CCC1C2)Nc1ccnc2ccccc12 (stereo unspecified)	84.6*
COc1ccccc1-n1c(SCC(=O)NC(C)(C)C)nnc1-c1ccco1	-8.9
SMILES	RORA inh
O=C(Cc1cn2ccsc2n1)NCCc1ccc(F)cc1	-14.5
COc1ccccc1N1CCN(CC(O)COc2c(OC)cccc2OC)CC1 (stereo unspecified)	15.1
O=c1c2ccccc2nc2sc3ccccc3n12	-60.4
CC1=C(C(N)=O)C(c2cccnc2)n2nc(-c3cccc(C)c3)nc2N1 (stereo unspecified)	3.3
COc1ccc(-c2noc(-c3ccccc3C(=O)Nc3cccc(OC)c3)n2)cc1	15.0
CCOC(=O)Cc1csc(NC(=O)c2csc3c2CCCC3)n1	6.2
Cc1ccc2nc(C(F)(F)F)c(C#N)c(N)c2c1	57.2*
COc1ccc(CNC(=O)CSc2nnnn2Cc2ccccc2)cc1	-31.5
CCOc1ccc(OCc2cccc(C(=O)O)c2)cc1	93.8*
O=C(CSc1nnnn1-c1ccccc1)NC(=O)Nc1ccc2c(c1)OCCO2	-52.5
O=S(=O)(NC1CCCC1)c1ccc(S(=O)(=O)N(Cc2cccs2)CC2CCCO2)cc1 (stereo unspecified)	0.0
Cn1c(=O)c2c(nc(N3CCCCC3)n2CCSc2nc3ccccc3s2)n(C)c1=O	0.4
O=C(NCc1cccs1)c1noc2c1CCCC2	-55.1
CCN(CC)c1ccc2cc(NC(=O)CCC(=O)O)c(=O)oc2c1	66.2*
Cc1ccc2nc(SCC(=O)N3CCCC3)[nH]c2c1	-74.3
O=C(NCc1cccs1)c1cc(-c2cccs2)on1	-83.2
O=C(NC1(C(F)(F)F)N=C2SCCN2C1=O)C1CCCCC1 (stereo unspecified)	6.4

Compound activity as filed in PubChem.
